Measurements: ChEMBL document CHEMBL1127574, “Design and synthesis of ellipticinium salts and 1,2-dihydroellipticines with high selectivities against human CNS cancers in vitro” (1994)

How the values were obtained:
Format in all cases: functional
[1] = system: UO-31; assay: Tested in vitro for cytotoxicity in UO-31 cell line of Renal cancer; details: Homo sapiens, read-out: Log TGI (converted)
Method in brief: (§1)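 Compounds dissolved in DMSO and diluted 500-fold into aqueous medium; aliquots of the resulting solutions or suspensions added to cultured human tumor cells for 48 h. Growth read colorimetrically, either by tetrazolium reduction to formazan by viable cells or by protein staining of total cellular protein.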

[2] = system: HL-60; assay: Tested in vitro for cytotoxicity in HL-60(TB) cell line of Leukemia; details: Homo sapiens, read-out: Log TGI (converted)
Method in brief: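 Compounds were dissolved in DMSO and diluted 500-fold in aqueous medium. Aliquots of the resulting solution or suspension were added to the cultured cells for 48 h. Growth was read colorimetrically, either by tetrazolium reduction to formazan in viable cells or by a total-protein stain.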

[3] = system: HOP-62; assay: Tested in vitro for cytotoxicity in HOP-62 cell line of Non-Small Cell Lung Cancer; details: Homo sapiens, read-out: Log TGI (converted)
Method in brief: (§2)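 Compounds dissolved in DMSO, then diluted 500-fold into aqueous medium. The resulting aqueous solutions or suspensions were added to the cultured human tumour cell lines, and the cells were exposed for 48 h. Growth was read colorimetrically in one of two ways: a metabolic assay in which viable cells reduce a tetrazolium salt to a formazan dye, or a protein stain for total cellular protein.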

[4] = system: M14; assay: Tested in vitro for cytotoxicity in M14 cell line of Melanoma; details: Homo sapiens, read-out: Log TGI (converted); method in brief: as §2
[5] = system: K562; assay: Tested in vitro for cytotoxicity in K-562 cell line of Leukemia; details: Homo sapiens, read-out: Log TGI (converted); method in brief: as §2
[6] = system: RXF 631; assay: Tested in vitro for cytotoxicity in RXF-631 cell line of Renal cancer; details: Homo sapiens, read-out: Log TGI (converted); method in brief: as §2
[7] = system: HT-29; assay: Tested in vitro for cytotoxicity in HT-29 cell line of Colon Cancer; details: Homo sapiens, read-out: Log TGI (converted); method in brief: as §2
[8] = system: HOP-18; assay: Tested in vitro for cytotoxicity in HOP-18 cell line of Non-Small Cell Lung Cancer; details: Homo sapiens, read-out: Log TGI (converted); method in brief: as §2
[9] = system: A549; assay: Tested in vitro for cytotoxicity in A549/ATCC cell lines; details: Homo sapiens; method in brief: as §2
[10] = system: CCRF-CEM; assay: Tested in vitro for cytotoxicity in CCRF-CEM cell lines; details: Homo sapiens; method in brief: as §2
[11] = system: COLO 205; assay: Tested in vitro for cytotoxicity in COLO 205 cell lines; details: Homo sapiens; method in brief: as §2
[12] = system: SF-539; assay: Tested in vitro for cytotoxicity in SF-539 cell line of CNS Cancer; details: Homo sapiens, read-out: Log TGI (converted); method in brief: as §2
[13] = system: SNB-78; assay: Tested in vitro for cytotoxicity in SNB-78 cell line of CNS Cancer; details: Homo sapiens, read-out: Log TGI (converted); method in brief: as §1
[14] = system: DMS-114; assay: Tested in vitro for cytotoxicity in DMS114 cell lines; details: Homo sapiens; method in brief: as §2
[15] = system: DMS-114; assay: Tested in vitro for cytotoxicity in DMS114 cell line of Small Cell Lung Cancer; details: Homo sapiens, read-out: Log TGI (converted); method in brief: as §2
[16] = system: SW-620; assay: Tested in vitro for cytotoxicity in SW-620 cell line of Colon Cancer; details: Homo sapiens, read-out: Log TGI (converted); method in brief: as §1
[17] = system: U-251; assay: Tested in vitro for cytotoxicity in U251 cell line of CNS Cancer; details: Homo sapiens, read-out: Log TGI (converted); method in brief: as §1
[18] = system: RXF 393; assay: Tested in vitro for cytotoxicity in RXF-393 cell line of Renal cancer; details: Homo sapiens, read-out: Log TGI (converted); method in brief: as §2
[19] = system: SF-268; assay: Tested in vitro for cytotoxicity in SF-268 cell line of CNS cancer; details: Homo sapiens, read-out: Log TGI (converted); method in brief: as §2
[20] = system: OVCAR-5; assay: Tested in vitro for cytotoxicity in OVCAR-5 cell line of Ovarian Cancer; details: Homo sapiens, read-out: Log TGI (converted); method in brief: as §2
[21] = system: CAKI-1; assay: Tested in vitro for cytotoxicity in CAKI-1 cell line of Renal cancer; details: Homo sapiens, read-out: Log TGI (converted); method in brief: as §2
[22] = system: HCT-15; assay: Tested in vitro for cytotoxicity in HCT-15 cell line of Colon Cancer; details: Homo sapiens, read-out: Log TGI (converted); method in brief: as §2
[23] = system: DMS-273; assay: Tested in vitro for cytotoxicity in DMS273 cell line of Small Cell Lung Cancer; details: Homo sapiens, read-out: Log TGI (converted); method in brief: as §2
[24] = system: CAKI-1; assay: Tested in vitro for cytotoxicity in CAKI-1 cell lines; details: Homo sapiens; method in brief: as §2
[25] = system: SK-MEL-2; assay: Tested in vitro for cytotoxicity in SK-MEL-2 cell line of Melanoma; details: Homo sapiens, read-out: Log TGI (converted); method in brief: as §2
[26] = system: LOX IMVI; assay: Tested in vitro for cytotoxicity in LOX IMVI cell line of Melanoma; details: Homo sapiens, read-out: Log TGI (converted); method in brief: as §2
[27] = system: KM12; assay: Tested in vitro for cytotoxicity in KM12 cell line of Colon Cancer; details: Homo sapiens, read-out: Log TGI (converted); method in brief: as §2
[28] = system: Malme-3M; assay: Tested in vitro for cytotoxicity in MALME-3M; details: Homo sapiens; method in brief: as §2
[29] = system: SF-295; assay: Tested in vitro for cytotoxicity in SF-295 cell line of CNS Cancer; details: Homo sapiens, read-out: Log TGI (converted); method in brief: as §2
[30] = system: TK-10; assay: Tested in vitro for cytotoxicity in TK-10 cell line of Renal cancer; details: Homo sapiens, read-out: Log TGI (converted); method in brief: as §1
[31] = system: OVCAR-4; assay: Tested in vitro for cytotoxicity in OVCAR-4 cell line of Ovarian Cancer; details: Homo sapiens, read-out: Log TGI (converted); method in brief: as §2

In the case of `COc1ccc2[nH]c3c(C)c4c(c(C)c3c2c1)CN(C)C=C4`, the TGI [1] is reported as over 100 µM, the TGI [2] is reported as 63.1 µM and the TGI [3] is reported as 3.16 µM. The TGI [4] was 25.1 µM, the TGI [5] was over 100 µM and the TGI [6] was 25.1 µM. The TGI [7] was 25.1 µM, the TGI [8] was 39.8 µM and the GI50 [9] was 0.993 µM. For the same compound, the GI50 [10] was 2.64 µM, the GI50 [11] was 1.32 µM and the TGI [12] was 2 µM. The TGI [13] was 5.01 µM, the GI50 [14] was 0.525 µM and the TGI [15] was 2.51 µM. The TGI [16] was 15.8 µM, the TGI [17] was 1 µM and the TGI [18] was 31.6 µM. The TGI [19] was 0.631 µM, the TGI [20] was 31.6 µM and the TGI [21] was 31.6 µM. It also gave a TGI [22] of over 100 µM, a TGI [23] of 12.6 µM and a GI50 [24] of 20.1 µM. The TGI [25] was 10 µM, the TGI [26] was 25.1 µM and the TGI [27] was 15.8 µM. For the same compound, the GI50 [28] was 1.44 µM, the TGI [29] was 7.94 µM and the TGI [30] was 50.1 µM. It also gave a TGI [31] of 25.1 µM.
